PMC5832441 (Nature, 2017)

Tests used:
[1] = tested on: calcitonin receptor (CTR); experiment: Whole cell radioligand competition binding with 125I-sCT; set-up: species or system human; details: competition with 125I-sCT(8-32), N130D mutant; five independent experiments
Summary of the method: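 Cos7 cells in DMEM/10% FBS, transiently transfected with PEI (DNA:PEI 1:6 in 150mM NaCl, 15 min) and seeded at 3 × 10⁴/well for 48 h at 37°C, 5% CO₂. Total binding: 0.05 nM ¹²⁵I-sCT(8-32) alone. Nonspecific binding: co-incubation with 1 μM sCT(8-32). Each experiment normalised to its own specific binding.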

[2] = tested on: HA-FLAG-3C-CTR-3C-8xHis CTR with Gs protein heterotrimer; experiment: [35S]GTPγS binding on CTR expressed in insect cells; assay type: biochemical, human; details: insect cell membranes, absence and presence of Gs heterotrimer; four independent experiments
[3] = tested on: calcitonin receptor (CTR); experiment: cAMP accumulation in transfected COS7 or 3T3-FlpIn cells; assay type: cell-based, human
Summary of the method: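 COS7 or 3T3-FlpIn cells transfected with PEI (DNA:PEI 1:6 in 150mM NaCl, 15 min), plated at 3 × 10⁴/well and held 48 h at 37°C, 5% CO₂. Signals converted to cAMP using a parallel standard curve, then normalised to 100 μM forskolin within each cell line. For efficacy, Black-Leff operational model (Logτ_c) applied, corrected for cell-surface expression.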

[4] = tested on: calcitonin receptor (CTR); experiment: ERK1/2 phosphorylation; assay type: cell-based, human; details: H302A mutant, 3T3-FlpIn cells; four independent experiments in duplicate
Summary of the method: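 3T3-FlpIn cells grown in DMEM with 10% v/v FBS at 37°C. Transient transfection used PEI; DNA and PEI in 150mM NaCl were combined 1:6 and left 15 min before adding to the cell suspension. Cells were plated at 3 × 10⁴/well and held 48 h at 37°C, 5% CO₂ before the pERK1/2 AlphaScreen read.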

CTR = details: cited from earlier work
[5] = cell surface ELISA to N-terminal epitope tag; details: glycan lost; control: WT CTR

## salmon calcitonin [sCT]
[1]
  sCT affinity at N130D CTR compared to WT: reduced affinity
[2]
  G protein activation via GTPγS binding, sCT concentration response: can robustly activate Gs
[3]; COS7 cells, truncation after Trp413, 5 independent experiments in duplicate
  sCT-mediated cAMP efficacy at Δ414 CTR: no effect on receptor function
[3]; H302A mutant, 3T3-FlpIn cells, four independent experiments in duplicate
  sCT potency in cAMP production at H302A CTR: reduced potency
[3]; N130D mutant, five independent experiments
  sCT potency in cAMP accumulation at N130D CTR relative to WT: reduce the potency
[4]
  sCT potency in phosphorylation of ERK1/2 at H302A CTR: reduced potency
CTR
  off-rate: very slow off-rate

B1: calcitonin receptor (CTR): N28D (protein)
parent chain: MRFTFTSRCLALFLLLNHPTPILPAFSNQTYPTIEPKPFLYVVGRKKMMDAQYKCYDRMQQLPAYQGEGPYCNRTWDGWLCWDDTPAGVLSYQFCPDYFPDFDPSEKVTKYCDEKGVWFKHPENNRTWSNYTMCNAFTPEKLKNAYVLYYLAIVGHSLSIFTLVISLGIFVFFRSLGCQRVTLHKNMFLTYILNSMIIIIHLVEVVPNGELVRRDPVSCKILHFFHQYMMACNYFWMLCEGIYLHTLIVVAVFTEKQRLRWYYLLGWGFPLVPTTIHAITRAVYFNDNCWLSVETHLLYIIHGPVMAALVVNFFFLLNIVRVLVTKMRETHEAESHMYLKAVKATMILVPLLGIQFVVFPWRPSNKMLGKIYDYVMHSLIHFQGFFVATIYCFCNNEVQTTVKRQWAQFKIQWNQRWGRRPSNRSARAAAAAAEAGDIPIYICHQELRNEPANNQGEESAEIIPLNIIEQESSA
[5]
  expression_or_secretion: no change

B2: calcitonin receptor (CTR): N130D (protein)
parent chain: B1 parent chain
[5]
  expression_or_secretion: no change

B3: calcitonin receptor (CTR): N125D (protein)
parent chain: B1 parent chain
[5]
  expression_or_secretion: no change

B4: calcitonin receptor (CTR): N73D (protein)
parent chain: B1 parent chain
[5]
  expression_or_secretion: no change
